# Measured values of several laboratories.
# Protocols differ between the studies behind these lines.
# Target: Homeodomain-interacting protein kinase 3 (HIPK3, Homo sapiens, UniProt Q9H422)
SMILES,observed,action,technique,tested at,endpoint,result
CO[C@@H]1[C@H](N(C)C(=O)c2ccccc2)C[C@H]2O[C@]1(C)n1c3ccccc3c3c4c(c5c6ccccc6n2c5c31)C(=O)NC4,enzyme activity,inhibitor,,1 µM,inhibition,30%
CN1CCN(C(=O)c2ccc(NC(=O)Nc3ccc(N(C)c4ccnc(Nc5ccc(CS(C)(=O)=O)cc5)n4)cc3)cc2)CC1,binding,,competition with immobilised ligand,1 µM,remaining binding,71%
CC(C)S(=O)(=O)c1ccc2nccc(Nc3ccc4sc(C5CCCC5)nc4c3)c2c1,enzyme activity,inhibitor,,1 µM,activity vs control,102%
Cc1ccc(NC(=O)c2ccnc(C(F)(F)F)c2)cc1-c1cc(OCCO)nc(N2CCOCC2)c1,binding,,competition with immobilised ligand,1 µM,remaining binding,98%
C=CC(=O)N1CCC([C@@H]2CCNc3c(C(N)=O)c(-c4ccc(Oc5ccccc5)cc4)nn32)CC1,enzyme activity,inhibitor,,1 µM,inhibition,4%
C1=C/COCc2cc(ccc2OCCN2CCCC2)Nc2nccc(n2)-c2cccc(c2)COC/1,binding,,,0.1 µM,remaining binding,15%
C#Cc1cc(-c2cc(Nc3nc(N[C@@H](C)c4ccc(F)cn4)ncc3Cl)n[nH]2)ccc1C=O,enzyme activity,inhibitor,,0.2 µM,inhibition,39.6%
CCCCC(=O)Nc1ccc(-c2ccc3ncn(CCC)c(=O)c3c2)cn1,binding,,competition with immobilised ligand,0.5 µM,remaining binding,100%
